Screening data deposited in PubChem BioAssay by NMMLSC.
Compounds with a hit are over-represented: about 2.3% of the library has one in this group of screens.
ABCB1 inh = blocks JC-1 efflux by human ABCB1 transporter; inhibition, % at 6.6 µM; AID 1326; 0.067% of 190,000 active; CCRF-Adr cells, flow cytometry; P08183; in the data active means inhibition above about 40%;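 further: higher value means more JC-1 retained so stronger ABCB1 efflux block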
ABCG2 inh = inhibitors of human ABCG2 transporter, ABCB1 counter-screen. Q9UNQ0. inhibition, % at 6.6 µM. IgMXP3 cells, JC-1 efflux, flow cytometry. 0.1% of 190,000 active. AID 1325;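 active means inhibition above 80%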
Target sequence (Q9UNQ0 whole entry, looked up): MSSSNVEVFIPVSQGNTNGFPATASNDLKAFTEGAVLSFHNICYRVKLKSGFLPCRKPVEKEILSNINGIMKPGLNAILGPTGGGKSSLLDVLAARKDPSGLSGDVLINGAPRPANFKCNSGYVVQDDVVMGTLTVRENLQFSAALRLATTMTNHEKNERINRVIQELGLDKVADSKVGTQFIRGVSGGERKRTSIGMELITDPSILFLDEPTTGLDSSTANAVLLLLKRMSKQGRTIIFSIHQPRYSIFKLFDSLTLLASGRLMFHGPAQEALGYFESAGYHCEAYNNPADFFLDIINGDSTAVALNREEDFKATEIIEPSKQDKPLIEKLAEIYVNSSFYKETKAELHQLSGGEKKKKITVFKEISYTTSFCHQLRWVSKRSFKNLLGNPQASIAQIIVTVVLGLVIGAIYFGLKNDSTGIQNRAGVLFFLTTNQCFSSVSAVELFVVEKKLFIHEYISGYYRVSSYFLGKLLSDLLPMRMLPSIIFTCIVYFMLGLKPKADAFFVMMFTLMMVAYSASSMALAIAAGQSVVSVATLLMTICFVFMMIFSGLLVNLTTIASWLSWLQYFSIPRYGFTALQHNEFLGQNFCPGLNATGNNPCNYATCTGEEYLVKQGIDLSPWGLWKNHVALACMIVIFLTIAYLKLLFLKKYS
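Measure – % inhibition of efflux relative to nicardipine and DMSO · Test system – ABCG2 IgMXP3 and barcoded ABCB1 CCRF-Adr cell mix · Control set – nicardipine as high control, DMSO as low control · Compound – one concentration, 6.6 µM final · Signal – flow cytometry of retained JC-1 fluorescence · Timing – 10 min exposure at 25 °C with rotation, no wash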
MEKK3 PB1 HTS = modulators (inhibitors or enhancers) of MEK5 binding to human MEKK3 PB1 domain | 1.4% of 290,000 active | Q99759 | bead-based flow cytometry, Alexa488-MEK5 binding to MEKK3; actives lie on both sides; 0 = blocked by unlabeled MEK5, 100 = vehicle | AID 1529 | binding response (% of control), % at 10 µM;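 active means binding response more than 3 SD above or below the average of its plate-row segment, actives on both sides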;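 further: Alexa488 bead fluorescence after subtracting the streptavidin-only scavenger bead signal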
MEKK2 WT-MEK5 = raises or lowers MEK5 binding to wildtype human MEKK2 PB1 domain; 1.1% of 290,000 active; bead flow cytometry, Alexa488-MEK5 binding to MEKK2 WT; actives lie on both sides; Q9Y2U5; binding response (% of control), % at 10 µM; AID 1531; in the data active means binding response below about 67% or above about 130%
MEKK2mut PB1 HTS = signal of MEK5 binding to mutant human MEKK2 PB1 domain; bead flow cytometry, Alexa488-MEK5 binding to MEKK2 mutant; percent response, % at 10 µM; 0.35% of 290,000 active; AID 1530; in the data active means percent response above about 24%, passing the limit was not always enough
MEKK2wt confirm = raises or lowers MEK5 binding to wildtype human MEKK2, retest; shares compounds with MEKK3 PB1 HTS; bead flow cytometry, Alexa488-MEK5 binding to MEKK2 WT; actives lie on both sides; binding response (% of control), % at 10 µM; 2.4% of 5,900 active; AID 1892; in the data active means binding response below about 16% or above about 210%; inactive means in between
MEKK2mut confirm = signal of MEK5 binding to mutant human MEKK2, retest. shares compounds with MEKK3 PB1 HTS. bead flow cytometry, Alexa488-MEK5 binding to MEKK2 mutant. percent response, % at 10 µM. 2% of 5,900 active. AID 1893; in the data active means percent response mostly above about 71%, no sharp cut-off; inactive means mostly below about 38%;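 further: higher means compound restores mutant binding toward wildtype level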
MEKK3 confirm = confirmation of inhibitors of MEK5 binding to human MEKK3. shares compounds with MEKK3 PB1 HTS. binding response (% of control), % at 10 µM. AID 1894. 1.8% of 5,900 active. bead flow cytometry, Alexa488-MEK5 binding to MEKK3; stronger effect = lower value;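 active means binding response below 72% of control, or above a set upper limit, though filed actives all read lower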
Numbers stand for hits; n = inactive; x = no result shown; [ ] = another dose, or the depositor's remark.

SMILES | ABCB1 inh | ABCG2 inh | MEKK3 PB1 HTS | MEKK2 WT-MEK5 | MEKK2mut PB1 HTS | MEKK2wt confirm | MEKK2mut confirm | MEKK3 confirm
Nc1ccccc1C#CC(=O)c1ccccc1 | x | x | n | n | n | x | x | x
COc1ccccc1C(=O)Nc1ccnn1C1CCN(Cc2cnc(N(C)C)s2)CC1 | x | x | n | n | n | x | x | x
Cc1[nH]n(-c2ccc([N+](=O)[O-])cc2)c(=O)c1C=NCCc1c(C)[nH]c2ccccc12 | n | n | 133 | n | n | n | n | n
Cc1cc(N2CCN(c3ccccc3)CC2)nc(NCc2ccccc2)n1 | n | n | n | 168 | n | n | n | n
O=C(Cc1c[nH]c2ccccc12)NCc1cccs1 | n | n | 136 | n | n | n | n | n
CN(Cc1ccc(C#CCCO)cc1)CC1CCCN(CCc2ccc(Cl)cc2)C1 (configuration not stated) | x | x | n | 154 | n | n | n | n
O=C(CSc1ccc(-c2ccco2)nn1)c1ccc(F)cc1 | n | n | 128 | n | n | n | n | n
CNC(=S)N1CCN(C(=O)C2CCCO2)CC1 (configuration not stated) | n | n | 67.0[inhibitor] | n | n | n | n | n
CCOc1ccccc1NC(=O)CCS(=O)(=O)c1ccc(Br)cc1 | x | x | 81[inhibitor] | n | n | n | n | n
CN(C)CCCN(C(=O)c1ccc2ccccc2c1)c1nc2cc3c(cc2s1)OCO3 | x | x | n | 142 | 24 | n | n | n
O=C(O)CC1SC(=Nc2cccc(C(F)(F)F)c2)NC1=O (configuration not stated) | n | n | 124 | n | n | n | n | n
C/C(=C\c1ccccc1)C(=O)Nc1ccc(Cl)cn1 | x | x | n | n | n | x | x | x
N=c1c(S(=O)(=O)c2ccc(Cl)cc2)cc2c(=O)n3ccccc3nc2n1C1CCCCC1 | x | x | n | n | n | x | x | x
Cc1ccc(C)c(-c2ccc(=O)n(Cc3ccc(F)cc3Cl)n2)c1 | x | x | 128 | n | 34 | n | n | n
COc1cccc(C2=CC(c3cccc(OC)c3OC)n3nnnc3N2)c1 (configuration not stated) | n | n | 80[inhibitor] | n | n | n | n | n
CCOc1ccccc1N(CC(=O)OC)S(=O)(=O)c1ccccc1 | n | n | 126.0 | n | n | n | n | n
CCOc1ccccc1CN1CCC(n2nccc2NC(=O)CCCc2ccccc2)CC1 | x | x | n | n | n | x | x | x
CCS(=O)(=O)N1Cc2ccccc2CC1C(=O)Nc1ccc(OC)cc1 (configuration not stated) | n | n | 2.0[inhibitor] | 1.0[inhibitor] | n | n | n | n
O=[N+]([O-])c1cc(S(=O)(=O)NCCN2CCOCC2)ccc1Cl | x | x | n | n | n | x | x | x
COC(=O)CC1=C(C(=O)OC)C(c2cccs2)C(C#N)=C(N)O1 (configuration not stated) | n | n | n | n | n | x | x | x
COc1ccc2c(c1)C1NC(=S)NC(C)(O2)C1C(=O)Nc1ccc(Cl)cc1 (configuration not stated) | n | n | n | n | n | x | x | x
COc1ccc(N=C2SC(C(=O)Nc3ccc(C(=O)O)cc3)CC(=O)N2Cc2cccs2)cc1 (configuration not stated) | x | x | 131 | n | n | n | n | n
CCC(C)n1c(SCc2ccccc2)nc2ccsc2c1=O (configuration not stated) | n | n | 151 | n | n | n | n | n
Nc1nc2ccccc2n1C(=O)c1ccc(F)cc1 | n | n | n | n | n | x | x | x
COc1cc2c(cc1OC)CN(C(=O)COc1ccccc1[N+](=O)[O-])CC2 | x | x | n | n | n | x | x | x
O=C(Nc1ccc(Cl)cn1)c1ccc2c(Cl)c3c(nc2c1)CCC3 | x | x | 40[inhibitor] | 47[inhibitor] | n | n | n | 70
O=C(Nc1cccc(-c2cccc(F)c2)c1)C1CCN(Cc2ccco2)CC1 | x | x | n | n | n | x | x | x
